A selection: hits, their analogues and other compounds. The true share with any hit is near 2.3%.
PGC1a acetyl inh: inhibitors of PGC1a acetylation signal, primary screen, cell-based, U2OS, AlphaScreen, inhibitor mode; AlphaScreen anti-acetyl-lysine; with virally co-expressed GCN5 acetyltransferase; inhibition, % at 15.6 µM; 350,000 compounds, 0.17% hits; AID 651687, 2012;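 active = every replicate shows inhibition of at least 40%; inconclusive = mean inhibition at least 40% but some replicate below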
FN deposit inh: inhibitors of fibronectin matrix deposition, primary screen, AH1F cells, Alexa488-fibronectin fluorescence, plate reader; AH1F fibroblasts, overnight; inhibition, % at 12.6 µM; 350,000 compounds, 0.086% hits; AID 743247, 2014;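 active = mean inhibition across replicates of 30% or more, regardless of how many single replicates reach that level; inconclusive = mean under 30% yet at least half of replicates reach 30%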
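Material: AH1F fibroblast monolayer depositing Alexa488-labelled fibronectin into matrix / Amount: 10000 AH1F cells per well / Signal: fluorescence 485/525 nm / Medium: DMEM, 2% serum / Compound: single dose, pinned / Incubation: 1 h cell adhesion before compound, then overnight fibronectin incubation / Reagent: Alexa488-FN, 24 nM final / Read-out: inhibition of fibronectin deposition signal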
Env fusion inh: inhibitors of HIV-1 Env-driven cell-cell fusion, primary screen, HeLa-JRFL effector, CEM21 target cells, luciferase; inhibition, % at 12.3 µM; 360,000 compounds, 1.1% hits; AID 651610, 2012;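 active = mean replicate inhibition score of at least 50 and every replicate individually at or above 50; inconclusive = only one of the two criteria met; inactive = mean below 50 and not all replicates reaching 50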
PAX8 inh HTS: inhibitors of PAX8-driven TPO luciferase reporter, primary screen, RMG-I cells, single concentration; inhibition, % at 12.6 µM; 360,000 compounds, 1.2% hits; SteadyGlo, 24 h;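 active = mean replicate inhibition at least 60% with every replicate also reaching 60%; inconclusive = only one of the two criteria is met; inactive = mean below 60% and not all replicates reaching 60%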;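 also: luciferase light reporting Pax8 driven TPO promoter activity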
CFTR F508del cor: F508del CFTR correction, initial screen, CFBE line, single point | 350,000 compounds, 0.36% hits | activity (quench increase), % at 7.58 µM | CFBE cells, YFP halide quenching; stimulated with forskolin plus potentiator P3; % fluorescence drop versus neutral controls | AID 720511, 2013;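 active = mean added fluorescence quench of at least 8% versus neutral control, with both replicates also reaching 8%; inconclusive = only one of the mean or replicate conditions met; inactive = mean below 8% and not both replicates reaching 8%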;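 also: cells transiently co-express mutant CFTR-F508del with the halide-sensitive YFP; corrector assay measuring rescue of mutant channel to the surface after 24 h compound exposure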
EWS-Fli inh: EWS/Fli-driven NR0B1 reporter inhibitors, primary screen, A673 cells, NR0B1 luciferase, luminescence, MLPCN library. AID 651661, 2012. 350,000 compounds, 0.67% hits. viability-normalised. inhibition, % at 12.6 µM;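 active = mean inhibition of at least 50% after viability correction, with every replicate also passing that limit; inconclusive = mean reaches 50% but only one of two replicates passes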;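 also: firefly luciferase signal divided by Alamar Blue viability fluorescence both relative to DMSO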
Each line names hits and unclear results; the compound was inactive in the other large screens; [ ] = dose if it differs, or a comment.

COc1cccc(S(=O)(=O)N2CC[C@H]3[C@H](CO)Nc4ccc(-c5ccc(C#N)cc5)cc4[C@H]32)c1	none (no result: Env fusion inh)
O=C(CSc1nnc(Cc2cccs2)n1Cc1ccco1)Nc1ccc(Cl)cc1Cl	Env fusion inh 59 (no result: PAX8 inh HTS, CFTR F508del cor, EWS-Fli inh)
Cc1ccc(NC(=O)C(NC2CCCc3ccccc32)c2ccccc2)c([N+](=O)[O-])c1 (stereo unspecified)	Env fusion inh 86 (no result: CFTR F508del cor, EWS-Fli inh)
C[C@@H]1CCCCO[C@H](CN(C)CC2CCCCC2)[C@@H](C)CN([C@H](C)CO)C(=O)c2cc(NC(=O)Nc3cccc4ccccc34)ccc2O1	none (no result: FN deposit inh)
CC(C)C[C@@H](C(=O)O)N(Cc1cccc(CN([C@@H](CC(C)C)C(=O)O)S(C)(=O)=O)c1)S(C)(=O)=O	Env fusion inh 61
CCN(CC)CCCn1c2c(c(SCC(=O)Nc3cc(C)cc(C)c3)nc1=O)CCC2	none (no result: PGC1a acetyl inh)
C[C@@H]1CN([C@H](C)CO)C(=O)c2ccccc2-c2ccccc2CO[C@@H]1CN(C)S(=O)(=O)Cc1ccccc1	none (no result: PGC1a acetyl inh, Env fusion inh, PAX8 inh HTS, CFTR F508del cor, EWS-Fli inh)
C[C@H](CO)N1C[C@H](C)[C@H](CN(C)S(=O)(=O)c2ccc(C#N)cc2)Oc2ncc(/C=C/c3ccccc3)cc2C1=O	Env fusion inh 74[16.7 µM] (no result: FN deposit inh, PAX8 inh HTS)
CCCCCCCCN1C(=O)[C@@H](CC(=O)N2CCN(C(=O)c3ccco3)CC2)C[C@@]2(C(=O)OC)C1=C[C@H](C(C)(C)C)O[C@@H]2C	PAX8 inh HTS 84 (no result: PGC1a acetyl inh)
Cc1noc(C)c1S(=O)(=O)Nc1ccc2c(c1)C(=O)N([C@H](C)CO)C[C@@H](C)[C@H](CN(C)Cc1ccc(Cl)c(Cl)c1)OCCCC[C@@H](C)O2	PAX8 inh HTS 75 (no result: FN deposit inh)
COc1ccc(NC(=O)Nc2ccc3c(c2)C(=O)N([C@H](C)CO)C[C@H](C)[C@H](CN(C)Cc2ccc(Cl)c(Cl)c2)OCCCC[C@H](C)O3)cc1	Env fusion inh 91.0[16.7 µM] (no result: FN deposit inh)
O=c1cc(-c2ccccc2Cl)oc2ccc([N+](=O)[O-])c(O)c12	none
CCCNC(=O)N1[C@H](C#N)[C@H](c2ccc(-c3cccc(OC)c3)cc2)[C@@H]1CO	Env fusion inh 58[16.7 µM] (no result: FN deposit inh)
C[C@@H]1CN([C@@H](C)CO)C(=O)c2cc(NS(=O)(=O)c3ccc(Cl)cc3)ccc2O[C@@H](C)CCCCO[C@@H]1CN(C)Cc1ccc(C(F)(F)F)cc1	none
COc1ccc(/C=N/n2cnc3c([nH]c4ccc(F)cc43)c2=O)cc1CN1CCCC1	EWS-Fli inh 57
C[C@H]1CCCCO[C@H](CN(C)S(=O)(=O)c2ccc(Cl)cc2)[C@@H](C)CN([C@@H](C)CO)C(=O)c2cc(NC(=O)Nc3ccccc3)ccc2O1	none (no result: FN deposit inh)
COc1ccccc1N1CCN(C(CNS(=O)(=O)c2cccs2)c2cccnc2)CC1 (stereo unspecified)	CFTR F508del cor 8.1
COC(=O)[C@@H](CC(C)C)N(Cc1ccccc1)S(=O)(=O)N(Cc1ccccc1)[C@@H](CC(C)C)C(=O)OC	Env fusion inh 85 (no result: PGC1a acetyl inh)
CCCCN(C)c1c(C)nc2ccc(C(=O)N(CC)CCN(C)C)cn12	Env fusion inh 63, PAX8 inh HTS 82
Cc1cccc(-n2c(SCC(=O)NCc3ccc4c(c3)OCO4)nc3ccccc3c2=O)c1	none (no result: PGC1a acetyl inh, CFTR F508del cor)
CCOc1cc(S(=O)(=O)NCc2ccccc2)c(OCC)cc1-n1cnnn1	none (no result: PAX8 inh HTS, CFTR F508del cor, EWS-Fli inh)
C[C@@H]1CN([C@@H](C)CO)S(=O)(=O)c2ccc(C#Cc3ccc(F)cc3)cc2O[C@H]1CN(C)C(=O)NC1CCCCC1	PAX8 inh HTS 99.0
C[C@@H]1CN([C@@H](C)CO)C(=O)Cc2cc(NC(=O)CCCN(C)C)ccc2O[C@H]1CN(C)S(=O)(=O)c1cccs1	none (no result: FN deposit inh)
CO[C@@H]1CN(C)C(=O)c2ccc(NC(C)=O)cc2OC[C@@H](C)N(C(=O)c2ccccn2)C[C@H]1C	none
C[C@H]1CN([C@@H](C)CO)C(=O)Cc2cc(NC(=O)CCCN(C)C)ccc2O[C@H]1CN(C)S(=O)(=O)c1ccc(F)cc1	none
C[C@H]1CCCCO[C@@H](CN(C)Cc2ccncc2)[C@@H](C)CN([C@@H](C)CO)C(=O)c2cc(NC(=O)Nc3cccc4ccccc34)ccc2O1	Env fusion inh 69.9[16.7 µM] (no result: FN deposit inh, PAX8 inh HTS)
C[C@@H]1CN([C@H](C)CO)C(=O)c2cc(NC(=O)c3ccccc3)ccc2O[C@@H](C)CCCCO[C@@H]1CN(C)Cc1ccc(C(F)(F)F)cc1	PAX8 inh HTS 91 (no result: FN deposit inh)
C[C@H]1CN(C)C(=O)Cc2ccccc2O[C@@H]1CN(C)S(C)(=O)=O	none (no result: PGC1a acetyl inh, Env fusion inh, PAX8 inh HTS, CFTR F508del cor, EWS-Fli inh)
CCCS(=O)(=O)c1cnc(C2COc3ccccc3O2)nc1N (stereo unspecified)	EWS-Fli inh 86 (no result: PGC1a acetyl inh)
C[C@@H]1CN([C@@H](C)CO)C(=O)c2cc(NC(=O)Nc3ccc4c(c3)OCO4)ccc2O[C@@H](C)CCCCO[C@H]1CN(C)Cc1ccc(C(F)(F)F)cc1	Env fusion inh 61[16.7 µM], PAX8 inh HTS 61 (no result: FN deposit inh)
O=[N+]([O-])c1ccc(Sc2cccc[n+]2[O-])c2nonc12	FN deposit inh 51, PAX8 inh HTS 102, CFTR F508del cor 45, EWS-Fli inh 56 (no result: PGC1a acetyl inh)
C[C@H](CO)N1C[C@H](C)[C@H](CN(C)S(=O)(=O)c2ccc(Cl)cc2)OCCCC[C@H](C)Oc2ccc(NC(=O)Cc3ccccc3)cc2C1=O	PAX8 inh HTS inconclusive (no result: FN deposit inh)
COc1ccc(NC(=O)N(C)C[C@H]2Oc3ccc(NC(=O)Nc4ccc5c(c4)OCO5)cc3CC(=O)N([C@@H](C)CO)C[C@H]2C)cc1	none (no result: FN deposit inh)
C[C@@H]1CN([C@H](C)CO)C(=O)c2cc(NS(=O)(=O)c3ccccc3)ccc2O[C@@H](C)CCCCO[C@@H]1CN(C)S(=O)(=O)c1ccc(Cl)cc1	none
COC(=O)[C@@]1(Cc2ccc(F)cc2)[C@H]2c3cc(C(=O)N4CCCC4)n(CCc4ccccn4)c3C[C@H]2CN1C(=O)c1ccccc1	FN deposit inh 44 (no result: PGC1a acetyl inh)
Cc1cccc(S(=O)(=O)N2CCCCN3[C@H](CO)[C@@H](c4ccc(C#C[C@H](C)O)cc4)[C@@H]3C2)c1	none (no result: FN deposit inh, Env fusion inh)
O=C(Nc1ccc(F)cc1F)c1cccc(C(=O)Nc2ccc(F)cc2F)n1	Env fusion inh 57.8 (no result: PGC1a acetyl inh, FN deposit inh)
CC(=O)c1ccc(OC2(C)CCN(Cc3cccn3-c3nccs3)C2)cc1 (stereo unspecified)	none (no result: PGC1a acetyl inh)
C[C@@H]1CN([C@@H](C)CO)C(=O)Cc2cc(NC(=O)Cc3ccccc3)ccc2O[C@H]1CN(C)Cc1ccccc1	none (no result: PGC1a acetyl inh, FN deposit inh)
Fc1ccccc1-c1nc(-c2ccccc2)no1	none (no result: CFTR F508del cor, EWS-Fli inh)
Cc1cc(C)cc(NC(=S)N=Nc2c(O)n(C)c3ccc(S(=O)(=O)N4CCOCC4)cc23)c1	none (no result: CFTR F508del cor)
COc1ccc(-c2[nH]ncc2-c2ccc3c(c2)OCCO3)c(O)c1	PGC1a acetyl inh 53.1 (no result: FN deposit inh, Env fusion inh, PAX8 inh HTS, CFTR F508del cor, EWS-Fli inh)
COc1ccc(S(=O)(=O)Nc2ccc3c(c2)CC(=O)N([C@@H](C)CO)C[C@@H](C)[C@@H](CN(C)Cc2ccc(-c4ccccc4)cc2)O3)cc1	PAX8 inh HTS 85 (no result: FN deposit inh)
C[C@H]1CN([C@@H](C)CO)C(=O)c2cc(NC(=O)Nc3ccc(C(F)(F)F)cc3)ccc2O[C@H]1CN(C)CC1CC1	none (no result: PGC1a acetyl inh, FN deposit inh)
Cc1ccc(S(=O)(=O)Nc2ccc3c(c2)C(=O)N([C@H](C)CO)C[C@H](C)[C@H](CN(C)Cc2ccc(C(=O)O)cc2)OCCCC[C@@H](C)O3)cc1	none

Compound activity deposited in PubChem by Broad Institute.
